Experiments:
Rattus norvegicus [1] = experiment: Distribution of Radioactivity (percent injected dose per gram of tissue) in Rat brain cortex after 30 min of iv administration; value ranges from 2.47-3.09; assay type: ADME, organism-based; conditions: in vivo, 0.5 h
Outline: (§1)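 Male Sprague-Dawley rats (225-300 g) under ketamine received a tail-vein dose of 50 µCi of [18F]-labeled tropane in 0.2 mL 13% EtOH/0.9% NaCl. At 5, 30, 60 or 120 min, cortex, striatum and cerebellum were dissected into tared tubes, weighed and γ-counted. "Rest of brain" was also counted. %dose/g was calculated against the diluted injected dose. Values are mean and range for three or four rats.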

[2] = target: Sodium-dependent dopamine transporter (Rattus norvegicus, UniProt P23977); experiment: Inhibition constant in rat dopamine transporter.
Sequence of Sodium-dependent dopamine transporter (Rattus norvegicus, UniProt P23977) (P23977 whole entry): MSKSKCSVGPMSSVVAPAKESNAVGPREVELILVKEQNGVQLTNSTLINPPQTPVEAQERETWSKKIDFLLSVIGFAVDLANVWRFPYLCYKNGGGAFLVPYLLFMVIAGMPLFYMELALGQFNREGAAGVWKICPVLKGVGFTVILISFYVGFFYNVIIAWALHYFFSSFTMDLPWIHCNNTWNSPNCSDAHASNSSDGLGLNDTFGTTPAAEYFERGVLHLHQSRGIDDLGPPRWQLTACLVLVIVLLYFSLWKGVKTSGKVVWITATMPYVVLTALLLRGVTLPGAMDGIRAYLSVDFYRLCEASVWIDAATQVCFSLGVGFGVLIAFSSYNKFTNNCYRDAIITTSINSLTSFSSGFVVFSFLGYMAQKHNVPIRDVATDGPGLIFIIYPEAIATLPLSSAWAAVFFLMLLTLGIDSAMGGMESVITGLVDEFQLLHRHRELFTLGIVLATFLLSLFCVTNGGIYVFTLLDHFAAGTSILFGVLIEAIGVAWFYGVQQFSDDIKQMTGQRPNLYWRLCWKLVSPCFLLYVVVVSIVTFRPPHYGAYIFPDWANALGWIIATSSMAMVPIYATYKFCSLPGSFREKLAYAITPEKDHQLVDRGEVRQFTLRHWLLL
Outline: (§2)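 Run by an outside screening program on membranes from rat striatum or cortex. Radioligand (2-12 nM) was incubated with 7-11 competitor concentrations. Radioligands: [N-methyl-³H]WIN 35,428 for DAT, [³H]citalopram for 5-HT transporter, [³H]desmethylimipramine for NE transporter. Ki values reported.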

Rattus norvegicus [3] = experiment: Distribution of Radioactivity (percent injected dose per gram of tissue) in Rat striatum 5 min of iv administration; value ranges from 3.44-4.80.; assay type: ADME, organism-based; conditions: in vivo; outline: as §1
Rattus norvegicus [4] = experiment: Distribution of Radioactivity (percent injected dose per gram of tissue) in Rat brain cerebellum after 60 min of iv administration; value ranges from 0.32-0.48; assay type: ADME, organism-based; conditions: in vivo, 1 h; outline: as §1
Rattus norvegicus [5] = experiment: Distribution of Radioactivity (percent injected dose per gram of tissue) in Rat brain cerebellum after 30 min of iv administration; value ranges from 0.75-1.23; assay type: ADME, organism-based; conditions: in vivo, 0.5 h; outline: as §1
Rattus norvegicus [6] = experiment: Distribution of Radioactivity (percent injected dose per gram of tissue) in rest rat of brain after 120 min of iv administration; value ranges from 0.22-0.33; assay type: ADME, organism-based; conditions: in vivo, 2 h; outline: as §1
Rattus norvegicus [7] = experiment: Distribution of Radioactivity (percent injected dose per gram of tissue) in rest rat of brain after 30 min of iv administration; value ranges from 0.85-1.21; assay type: ADME, organism-based; conditions: in vivo, 0.5 h; outline: as §1
[8] = Ratio of Distribution of Radioactivity (percent injected dose per gram of tissue) in striatum to cortex of brain after 120 min of iv administration; value ranges from 2.61-3.24; assay type: ADME, organism-based; conditions: in vivo, 2 h
[9] = target: Sodium-dependent serotonin transporter (Homo sapiens, UniProt P31645); experiment: Inhibition constant against [3H]citalopram in murine kidney cells transfected with human serotonin transporter.; assay type: cell-based
Sequence of Sodium-dependent serotonin transporter (Homo sapiens, UniProt P31645) (P31645 whole entry): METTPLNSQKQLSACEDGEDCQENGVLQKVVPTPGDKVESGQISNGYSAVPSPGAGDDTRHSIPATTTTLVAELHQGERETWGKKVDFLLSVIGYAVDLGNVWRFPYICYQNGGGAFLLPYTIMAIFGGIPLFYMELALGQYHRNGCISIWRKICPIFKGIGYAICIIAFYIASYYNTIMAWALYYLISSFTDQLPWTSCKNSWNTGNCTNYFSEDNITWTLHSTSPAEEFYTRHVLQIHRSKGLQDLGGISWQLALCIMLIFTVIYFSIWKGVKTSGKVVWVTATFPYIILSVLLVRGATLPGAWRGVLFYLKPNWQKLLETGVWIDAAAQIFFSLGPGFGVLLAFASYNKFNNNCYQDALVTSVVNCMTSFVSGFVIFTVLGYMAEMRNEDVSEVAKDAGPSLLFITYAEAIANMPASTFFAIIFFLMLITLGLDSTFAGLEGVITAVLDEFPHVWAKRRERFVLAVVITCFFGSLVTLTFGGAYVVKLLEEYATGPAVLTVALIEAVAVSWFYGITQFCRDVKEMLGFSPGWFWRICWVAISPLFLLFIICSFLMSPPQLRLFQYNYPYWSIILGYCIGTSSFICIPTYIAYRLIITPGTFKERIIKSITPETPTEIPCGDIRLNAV
Outline: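 Membranes from a kidney cell line stably expressing human SERT. Buffer: 50 mM Tris, 120 mM NaCl, 5 mM KCl, pH 7.9. Radioligand: [³H]citalopram at 0.5 nM final. Incubated 1 h at 22 °C with competitor at nine concentrations (10^-13 to 10^-6 M, triplicate). Filtration, then scintillation counting. Ki taken from competition curves.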

[10] = target: Sodium-dependent dopamine transporter (Homo sapiens, UniProt Q01959); experiment: Inhibition constant against [N-methyl-3H]WIN-35428 in murine kidney cells transfected with human dopamine transporter.; assay type: cell-based
Sequence of Sodium-dependent dopamine transporter (Homo sapiens, UniProt Q01959) (Q01959 whole entry): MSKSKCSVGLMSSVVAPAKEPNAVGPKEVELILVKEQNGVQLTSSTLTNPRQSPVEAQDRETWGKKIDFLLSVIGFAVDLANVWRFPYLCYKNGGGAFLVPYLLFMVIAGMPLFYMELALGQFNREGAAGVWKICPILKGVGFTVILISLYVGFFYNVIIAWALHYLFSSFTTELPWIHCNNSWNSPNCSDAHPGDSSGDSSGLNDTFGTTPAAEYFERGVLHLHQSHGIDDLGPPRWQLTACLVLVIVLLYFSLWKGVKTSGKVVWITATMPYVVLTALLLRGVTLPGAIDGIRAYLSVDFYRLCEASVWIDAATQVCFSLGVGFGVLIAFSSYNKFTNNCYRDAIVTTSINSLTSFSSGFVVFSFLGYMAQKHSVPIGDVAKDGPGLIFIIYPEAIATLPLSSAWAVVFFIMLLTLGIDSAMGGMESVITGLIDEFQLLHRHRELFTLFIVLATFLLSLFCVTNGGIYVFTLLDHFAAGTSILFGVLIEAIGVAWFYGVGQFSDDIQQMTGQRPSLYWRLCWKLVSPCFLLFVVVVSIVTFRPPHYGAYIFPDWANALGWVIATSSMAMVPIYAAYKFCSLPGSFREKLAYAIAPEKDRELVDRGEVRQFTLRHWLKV
Outline: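 Membranes from a kidney cell line stably expressing human DAT. Buffer: 0.03 M phosphate, pH 7.4, with 0.32 M sucrose. Radioligand: [³H]WIN 35,428 at 2.0 nM final. Incubated 2 h at 4 °C with competitor at nine concentrations (10^-13 to 10^-6 M, triplicate). GF/B filtration, then scintillation counting. Ki taken from competition curves.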

[11] = Ratio of Distribution of Radioactivity (percent injected dose per gram of tissue) in striatum to cortex of brain after 30 min of iv administration; value ranges from 1.67-2.85; assay type: ADME, organism-based; conditions: in vivo, 0.5 h
[12] = Ratio of Distribution of Radioactivity (percent injected dose per gram of tissue) in striatum to cortex of brain after 5 min of iv administration; value ranges from 1.32-1.94; assay type: ADME, organism-based; conditions: in vivo
Rattus norvegicus [13] = experiment: Distribution of Radioactivity (percent injected dose per gram of tissue) in Rat brain cortex after 60 min of iv administration; value ranges from 0.51-1.09; assay type: ADME, organism-based; conditions: in vivo, 1 h; outline: as §1
Rattus norvegicus [14] = experiment: Distribution of Radioactivity (percent injected dose per gram of tissue) in Rat striatum after 120 min of iv administration; value ranges from 1.07-1.22; assay type: ADME, organism-based; conditions: in vivo, 2 h; outline: as §1
[15] = target: Norepinephrine transporter (Rattus norvegicus, UniProt Q9WTR4); experiment: Inhibition constant in rat Norepinephrine transporter; outline: as §2
Sequence of Norepinephrine transporter (Q9WTR4 whole entry): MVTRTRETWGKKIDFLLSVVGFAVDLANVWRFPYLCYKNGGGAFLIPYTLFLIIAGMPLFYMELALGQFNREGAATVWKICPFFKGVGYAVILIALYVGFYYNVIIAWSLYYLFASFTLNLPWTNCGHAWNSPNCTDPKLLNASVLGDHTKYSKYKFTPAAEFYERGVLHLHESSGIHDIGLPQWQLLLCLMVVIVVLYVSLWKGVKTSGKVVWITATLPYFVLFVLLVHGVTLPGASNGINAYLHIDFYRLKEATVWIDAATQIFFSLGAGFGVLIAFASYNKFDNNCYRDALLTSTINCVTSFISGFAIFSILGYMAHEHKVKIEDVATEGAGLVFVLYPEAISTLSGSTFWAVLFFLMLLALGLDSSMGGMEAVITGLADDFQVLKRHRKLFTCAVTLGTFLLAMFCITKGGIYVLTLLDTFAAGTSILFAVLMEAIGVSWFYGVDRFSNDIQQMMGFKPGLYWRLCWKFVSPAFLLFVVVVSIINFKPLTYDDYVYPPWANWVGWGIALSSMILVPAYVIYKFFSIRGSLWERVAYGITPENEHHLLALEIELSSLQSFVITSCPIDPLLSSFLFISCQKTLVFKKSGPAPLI

Rattus norvegicus [16] = experiment: Distribution of Radioactivity (percent injected dose per gram of tissue) in Rat brain cortex after 5 min of iv administration; value ranges from 2.47-3.09; assay type: ADME, organism-based; conditions: in vivo; outline: as §1
Rattus norvegicus [17] = experiment: Distribution of Radioactivity (percent injected dose per gram of tissue)in Rat striatum after 30 min of iv administration; value ranges from 3.57-6.08; assay type: ADME, organism-based; conditions: in vivo, 0.5 h; outline: as §1
[18] = Ratio of Distribution of Radioactivity (percent injected dose per gram of tissue) in striatum to cerebellum of brain after 60 min of iv administration; value ranges from 4.43-6.93; assay type: ADME, organism-based; conditions: in vivo, 1 h
[19] = Ratio of Distribution of Radioactivity (percent injected dose per gram of tissue) in striatum to cerebellum of brain after 30 min of iv administration; value ranges from 3.83-4.94; assay type: ADME, organism-based; conditions: in vivo, 0.5 h
[20] = Ratio of inhibition of 5-HT to inhibition of dopamine (5-HT/DA); ND means no data.
[21] = Ratio of Distribution of Radioactivity (percent injected dose per gram of tissue) in striatum to cerebellum of brain after 5 min of iv administration; value ranges from 2.49-3.81; assay type: ADME, organism-based; conditions: in vivo
Rattus norvegicus [22] = experiment: Distribution of Radioactivity (percent injected dose per gram of tissue) in rest rat of brain after 5 min of iv administration; value ranges from 1.19-1.53; assay type: ADME, organism-based; conditions: in vivo; outline: as §1
Rattus norvegicus [23] = experiment: Distribution of Radioactivity (percent injected dose per gram of tissue) in Rat brain cortex after 120 min of iv administration; value ranges from 0.22-0.33; assay type: ADME, organism-based; conditions: in vivo, 2 h; outline: as §1
kidney = experiment: Ratio of inhibition of 5-HT to inhibition of dopamine (5-HT/DA) in murine kidney cells transfected with human serotonin transporter.; assay type: cell-based
Rattus norvegicus [24] = experiment: Distribution of Radioactivity (percent injected dose per gram of tissue) in Rat brain cerebellum after 120 min of iv administration; value ranges from 0.19-0.25; assay type: ADME, organism-based; conditions: in vivo, 2 h; outline: as §1
Rattus norvegicus [25] = experiment: Distribution of Radioactivity (percent injected dose per gram of tissue) in Rat striatum after 60 min of iv administration; value ranges from 2.07-2.83; assay type: ADME, organism-based; conditions: in vivo, 1 h; outline: as §1
Rattus norvegicus [26] = experiment: Distribution of Radioactivity (percent injected dose per gram of tissue) in Rat brain cerebellum after 5 min of iv administration; value ranges from 1.26-1.62; assay type: ADME, organism-based; conditions: in vivo; outline: as §1
Rattus norvegicus [27] = experiment: Distribution of Radioactivity (percent injected dose per gram of tissue) in rest rat of brain after 60 min of iv administration; value ranges from 0.36-0.52; assay type: ADME, organism-based; conditions: in vivo, 1 h; outline: as §1
[28] = target: Sodium-dependent serotonin transporter (Rattus norvegicus, UniProt P31652); experiment: Inhibition constant in rat serotonin transporter.; outline: as §2
Sequence of Sodium-dependent serotonin transporter (Rattus norvegicus, UniProt P31652) (P31652 whole entry): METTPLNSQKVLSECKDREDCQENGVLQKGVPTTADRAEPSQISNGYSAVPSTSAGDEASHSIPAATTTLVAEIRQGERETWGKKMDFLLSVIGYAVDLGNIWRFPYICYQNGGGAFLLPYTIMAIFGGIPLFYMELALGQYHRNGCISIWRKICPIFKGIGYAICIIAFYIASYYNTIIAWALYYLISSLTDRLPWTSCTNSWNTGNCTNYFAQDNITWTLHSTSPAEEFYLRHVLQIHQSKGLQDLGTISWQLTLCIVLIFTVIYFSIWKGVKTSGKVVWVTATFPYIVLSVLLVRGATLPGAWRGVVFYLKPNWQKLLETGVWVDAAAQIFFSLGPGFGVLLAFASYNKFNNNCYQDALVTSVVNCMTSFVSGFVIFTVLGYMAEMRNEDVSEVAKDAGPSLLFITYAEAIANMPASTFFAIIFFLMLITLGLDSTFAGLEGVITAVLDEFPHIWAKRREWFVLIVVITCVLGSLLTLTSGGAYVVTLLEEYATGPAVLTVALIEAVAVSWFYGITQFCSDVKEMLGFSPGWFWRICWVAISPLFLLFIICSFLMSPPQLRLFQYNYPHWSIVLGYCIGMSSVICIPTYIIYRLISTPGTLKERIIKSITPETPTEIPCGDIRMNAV

[29] = Ratio of Distribution of Radioactivity (percent injected dose per gram of tissue) in striatum to cortex of brain after 60 min of iv administration; value ranges from 2.59-4.06; assay type: ADME, organism-based; conditions: in vivo, 1 h
[30] = Ratio of Distribution of Radioactivity (percent injected dose per gram of tissue) in striatum to cerebellum of brain after 120 min of iv administration; value ranges from 4.64-6.14; assay type: ADME, organism-based; conditions: in vivo, 2 h

In the case of `C[C@H](CF)OC(=O)C1C(c2ccc(Cl)cc2)CC2CCC1N2C` (stereo partly drawn), the Biodistribution (Rattus norvegicus [1]) is reported as 2.04%, the Ki [2] is reported as 14.7 nM and the Biodistribution (Rattus norvegicus [3]) is reported as 3.97%. It also gave a Biodistribution (Rattus norvegicus [4]) of 0.38%, a Biodistribution (Rattus norvegicus [5]) of 0.99% and a Biodistribution (Rattus norvegicus [6]) of 0.27%. The Biodistribution (Rattus norvegicus [7]) was 1.03%, the “S/CX Ratio” value [8] was 3 and the Ki [9] was 64 nM. For the same molecule, the Ki [10] was 3.2 nM, the “S/CX Ratio” value [11] was 2.21 and the “S/CX Ratio” value [12] was 1.44. For the same molecule, the Biodistribution (Rattus norvegicus [13]) was 0.77%, the Biodistribution (Rattus norvegicus [14]) was 1.2% and the Ki [15] was 498 nM. For the same molecule, the Biodistribution (Rattus norvegicus [16]) was 2.76%, the Biodistribution (Rattus norvegicus [17]) was 4.5% and the “S/Cereb Ratio” value [18] was 6. For the same molecule, the “S/Cereb Ratio” value [19] was 4.55, the Ratio [20] was 9 and the “S/Cereb Ratio” value [21] was 2.79. The Biodistribution (Rattus norvegicus [22]) was 1.36%, the Biodistribution (Rattus norvegicus [23]) was 0.4% and the Ratio (kidney) was 20. For the same molecule, the Biodistribution (Rattus norvegicus [24]) was 0.22%, the Biodistribution (Rattus norvegicus [25]) was 2.28% and the Biodistribution (Rattus norvegicus [26]) was 1.42%. For the same molecule, the Biodistribution (Rattus norvegicus [27]) was 0.45%, the Ki [28] was 133 nM and the “S/CX Ratio” value [29] was 2.96. The “S/Cereb Ratio” value [30] was 5.45.
Molecule `C[C@@H](CF)OC(=O)C1C(c2ccc(Cl)cc2)CC2CCC1N2C` (stereo partly drawn) has a Ki [2] of 6.06 nM, a Ki [9] of 85 nM and a Ki [10] of 0.67 nM. It also gave a Ki [15] of 690 nM, a Ratio [20] of 23 and a Ratio (kidney) of 127. For the same molecule, the Ki [28] was 137 nM.

Reference: ChEMBL document CHEMBL1133704, “Synthesis, biodistribution, and primate imaging of fluorine-18 labeled 2beta-carbo-1'-fluoro-2-propoxy-3beta-(4-chlorophenyl)tr opanes. Ligands for the imaging of dopamine transporters by positron emission tomography” (J Med Chem, 2000)
